A word on the Ki: it is the dissociation constant of the complex between target and ligand, obtained from inhibition or displacement. As usually defined, the pKb is the negative decadic logarithm of the Kb, by convention in mol/L.

Test [1] addresses T1, Muscarinic acetylcholine receptor M4 (Homo sapiens, UniProt P08173).
T1 sequence (P08173 whole entry): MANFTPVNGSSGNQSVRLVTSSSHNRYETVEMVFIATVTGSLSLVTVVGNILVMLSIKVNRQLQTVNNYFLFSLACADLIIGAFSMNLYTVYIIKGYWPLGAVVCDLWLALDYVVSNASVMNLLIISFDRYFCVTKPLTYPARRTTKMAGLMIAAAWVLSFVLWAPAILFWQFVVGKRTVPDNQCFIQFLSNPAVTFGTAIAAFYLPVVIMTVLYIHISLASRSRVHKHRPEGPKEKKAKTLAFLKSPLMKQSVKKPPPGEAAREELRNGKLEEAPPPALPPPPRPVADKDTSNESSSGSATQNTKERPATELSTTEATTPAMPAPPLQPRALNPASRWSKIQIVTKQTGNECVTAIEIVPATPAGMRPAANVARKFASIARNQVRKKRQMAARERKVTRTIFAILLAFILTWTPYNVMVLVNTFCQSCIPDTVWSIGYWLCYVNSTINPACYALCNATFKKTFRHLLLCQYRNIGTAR
As to the kind of experiment: Displacement of [3H]NMS from human cloned muscarinic M4 receptor expressed in CHO cells by scintillation counting. In kind it is cell-based. Background: Loss of bound radioactivity is the signal in a displacement assay; it reports binding, not function.

Test [2] has as its target T2, Muscarinic acetylcholine receptor M2 (Homo sapiens, UniProt P08172).
T2 sequence (P08172 whole entry): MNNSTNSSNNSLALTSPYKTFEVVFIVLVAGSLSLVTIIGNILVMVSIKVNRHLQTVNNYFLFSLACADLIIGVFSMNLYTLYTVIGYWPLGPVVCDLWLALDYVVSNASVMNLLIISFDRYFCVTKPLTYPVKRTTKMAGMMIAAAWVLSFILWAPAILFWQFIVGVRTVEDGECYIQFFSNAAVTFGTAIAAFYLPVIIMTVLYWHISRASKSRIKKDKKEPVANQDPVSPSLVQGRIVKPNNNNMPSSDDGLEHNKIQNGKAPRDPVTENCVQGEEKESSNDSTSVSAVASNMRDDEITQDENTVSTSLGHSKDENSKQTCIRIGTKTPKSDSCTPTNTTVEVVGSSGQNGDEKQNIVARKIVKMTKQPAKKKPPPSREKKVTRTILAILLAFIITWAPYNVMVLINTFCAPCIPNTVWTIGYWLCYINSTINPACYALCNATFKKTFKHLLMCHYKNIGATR
As to the kind of experiment: Displacement of [3H]NMS from human cloned muscarinic M2 receptor expressed in CHO cells by scintillation counting. It is filed as cell-based. Summed up:
(§1)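 Equilibrium radioligand binding in CHO cells expressing the human muscarinic subtype, following the authors' earlier protocol.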

For test [3], the target named is Muscarinic acetylcholine receptor M3 (Cavia porcellus) (UniProt Q8VH26). As to the kind of experiment: Antagonist activity at muscarinic M3 receptor in guinea pig ileum assessed as effect on isotonic tension after 60 mins. In kind it is functional, tissue-based.
In test [4] the target is Muscarinic acetylcholine receptor M3 (Homo sapiens, UniProt P20309). Description: Displacement of [3H]NMS from human cloned muscarinic M3 receptor expressed in CHO cells by scintillation counting. It is filed as cell-based.
Test [5] is described as follows: Antagonist activity at muscarinic M1 receptor in New Zealand rabbit vas deferens assessed as effect on electrically-stimulated muscle contraction after 60 mins. It is filed as functional, Oryctolagus cuniculus.
For test [6], the target named is T3, Muscarinic receptor 4 (Cavia porcellus) (UniProt Q8VH25).
T3 sequence (whole entry): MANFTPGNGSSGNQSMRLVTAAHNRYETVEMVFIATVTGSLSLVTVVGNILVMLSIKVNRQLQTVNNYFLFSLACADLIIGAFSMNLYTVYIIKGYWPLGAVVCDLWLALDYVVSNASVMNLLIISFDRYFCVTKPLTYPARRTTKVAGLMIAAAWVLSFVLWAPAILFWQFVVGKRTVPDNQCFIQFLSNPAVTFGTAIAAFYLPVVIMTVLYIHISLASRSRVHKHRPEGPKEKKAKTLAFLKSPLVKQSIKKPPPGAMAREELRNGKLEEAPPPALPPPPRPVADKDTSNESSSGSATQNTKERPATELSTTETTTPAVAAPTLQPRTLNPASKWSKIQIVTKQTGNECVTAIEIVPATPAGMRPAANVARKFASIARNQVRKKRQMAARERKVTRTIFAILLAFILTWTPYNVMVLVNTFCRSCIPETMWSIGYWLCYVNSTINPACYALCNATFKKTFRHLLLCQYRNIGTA
Description: (§2) Antagonist activity at muscarinic M4 receptor in guinea pig lung strips assessed as effect on isotonic contraction after 60 mins. It is filed as functional.

Test [7] concerns the target T4, Muscarinic acetylcholine receptor M1 (Homo sapiens, UniProt P11229).
T4 sequence (P11229 whole entry): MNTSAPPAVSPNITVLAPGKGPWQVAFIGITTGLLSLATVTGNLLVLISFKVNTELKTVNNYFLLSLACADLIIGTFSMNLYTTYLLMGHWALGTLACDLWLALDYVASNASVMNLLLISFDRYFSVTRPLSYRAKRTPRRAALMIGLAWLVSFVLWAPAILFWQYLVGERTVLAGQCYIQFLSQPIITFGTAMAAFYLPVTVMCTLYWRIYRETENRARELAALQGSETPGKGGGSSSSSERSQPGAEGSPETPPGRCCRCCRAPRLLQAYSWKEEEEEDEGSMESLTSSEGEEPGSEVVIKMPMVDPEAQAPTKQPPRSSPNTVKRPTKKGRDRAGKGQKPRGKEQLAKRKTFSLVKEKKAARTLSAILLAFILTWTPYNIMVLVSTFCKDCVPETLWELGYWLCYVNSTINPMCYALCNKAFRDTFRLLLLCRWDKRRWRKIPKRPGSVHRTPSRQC
As to the kind of experiment: Displacement of [3H]NMS from human cloned muscarinic M1 receptor expressed in CHO cells by scintillation counting. It is filed as cell-based.

The target in test [8] is T5, Muscarinic receptor 2 (Cavia porcellus) (UniProt Q8VH27).
T5 sequence (whole entry): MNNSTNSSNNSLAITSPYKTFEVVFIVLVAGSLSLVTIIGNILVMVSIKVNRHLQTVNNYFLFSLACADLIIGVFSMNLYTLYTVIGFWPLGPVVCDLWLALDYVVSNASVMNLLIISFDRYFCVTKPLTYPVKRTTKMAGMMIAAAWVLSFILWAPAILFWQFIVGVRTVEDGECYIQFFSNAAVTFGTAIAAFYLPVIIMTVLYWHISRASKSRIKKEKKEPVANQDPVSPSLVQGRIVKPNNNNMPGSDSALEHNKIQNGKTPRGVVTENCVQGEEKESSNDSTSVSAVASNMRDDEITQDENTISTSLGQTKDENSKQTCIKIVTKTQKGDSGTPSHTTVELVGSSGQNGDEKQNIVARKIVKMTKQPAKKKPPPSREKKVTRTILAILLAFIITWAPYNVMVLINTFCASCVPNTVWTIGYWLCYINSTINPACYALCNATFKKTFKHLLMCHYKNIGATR
As to the kind of experiment: (§3) Antagonist activity at muscarinic M2 receptor in guinea pig left atrium assessed as effect on electrically-stimulated inotropic activity after 60 mins. It is filed as functional, tissue-based. The note with it: Cardiac atrium.

Test [9] addresses T6, Muscarinic acetylcholine receptor M5 (Homo sapiens, UniProt P08912).
T6 sequence (P08912 whole entry): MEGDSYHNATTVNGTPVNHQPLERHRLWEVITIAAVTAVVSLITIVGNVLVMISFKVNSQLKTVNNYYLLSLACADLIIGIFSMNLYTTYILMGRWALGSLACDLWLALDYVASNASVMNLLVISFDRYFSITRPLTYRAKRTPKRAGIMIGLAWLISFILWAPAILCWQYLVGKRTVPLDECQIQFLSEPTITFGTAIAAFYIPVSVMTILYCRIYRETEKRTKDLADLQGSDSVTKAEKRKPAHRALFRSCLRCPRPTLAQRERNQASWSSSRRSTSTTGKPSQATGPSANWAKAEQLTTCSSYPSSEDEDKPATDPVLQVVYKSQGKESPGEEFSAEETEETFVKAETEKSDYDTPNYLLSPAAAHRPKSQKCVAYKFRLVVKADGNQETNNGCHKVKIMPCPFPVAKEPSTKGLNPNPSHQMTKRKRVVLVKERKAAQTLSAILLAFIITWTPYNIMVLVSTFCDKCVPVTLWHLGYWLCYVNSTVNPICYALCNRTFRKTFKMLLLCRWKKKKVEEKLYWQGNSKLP
As to the kind of experiment: Displacement of [3H]NMS from human cloned muscarinic M5 receptor expressed in CHO cells by scintillation counting. In kind it is cell-based. Summed up:
as §1

The target of the next test is T7, Muscarinic receptor 4 (Cavia porcellus, UniProt Q8VH25).
T7 sequence (Q8VH25 whole entry): T3 sequence (whole entry)
Described as §2. In kind it is functional. The note with it: read-out: pA2 (converted).

For another test, the target named is T8, Muscarinic receptor 2 (Cavia porcellus, UniProt Q8VH27).
T8 sequence (Q8VH27 whole entry): T5 sequence (whole entry)
The description is as §3. It is filed as functional, tissue-based, Cardiac atrium. To be noted: read-out: pA2 (converted).

Molecules are shown by their SMILES.

Chain of Muscarinic acetylcholine receptor M3 (P20309 whole entry): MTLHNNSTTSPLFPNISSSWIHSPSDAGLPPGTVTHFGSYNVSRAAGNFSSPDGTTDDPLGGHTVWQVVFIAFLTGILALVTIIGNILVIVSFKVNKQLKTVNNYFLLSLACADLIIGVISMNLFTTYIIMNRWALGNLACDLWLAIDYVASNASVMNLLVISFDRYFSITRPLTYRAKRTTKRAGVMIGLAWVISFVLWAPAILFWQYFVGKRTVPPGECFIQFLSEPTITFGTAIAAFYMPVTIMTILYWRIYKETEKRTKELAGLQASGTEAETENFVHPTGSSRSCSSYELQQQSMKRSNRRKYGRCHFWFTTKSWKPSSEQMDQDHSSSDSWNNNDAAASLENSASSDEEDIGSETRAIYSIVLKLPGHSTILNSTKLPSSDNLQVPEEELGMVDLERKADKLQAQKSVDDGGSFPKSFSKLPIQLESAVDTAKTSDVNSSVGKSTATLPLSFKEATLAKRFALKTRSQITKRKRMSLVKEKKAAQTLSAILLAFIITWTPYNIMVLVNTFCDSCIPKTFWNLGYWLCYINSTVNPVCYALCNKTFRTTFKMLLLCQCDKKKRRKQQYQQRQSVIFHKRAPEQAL
Chain of Muscarinic acetylcholine receptor M3 (Cavia porcellus) (Q8VH26 1-587): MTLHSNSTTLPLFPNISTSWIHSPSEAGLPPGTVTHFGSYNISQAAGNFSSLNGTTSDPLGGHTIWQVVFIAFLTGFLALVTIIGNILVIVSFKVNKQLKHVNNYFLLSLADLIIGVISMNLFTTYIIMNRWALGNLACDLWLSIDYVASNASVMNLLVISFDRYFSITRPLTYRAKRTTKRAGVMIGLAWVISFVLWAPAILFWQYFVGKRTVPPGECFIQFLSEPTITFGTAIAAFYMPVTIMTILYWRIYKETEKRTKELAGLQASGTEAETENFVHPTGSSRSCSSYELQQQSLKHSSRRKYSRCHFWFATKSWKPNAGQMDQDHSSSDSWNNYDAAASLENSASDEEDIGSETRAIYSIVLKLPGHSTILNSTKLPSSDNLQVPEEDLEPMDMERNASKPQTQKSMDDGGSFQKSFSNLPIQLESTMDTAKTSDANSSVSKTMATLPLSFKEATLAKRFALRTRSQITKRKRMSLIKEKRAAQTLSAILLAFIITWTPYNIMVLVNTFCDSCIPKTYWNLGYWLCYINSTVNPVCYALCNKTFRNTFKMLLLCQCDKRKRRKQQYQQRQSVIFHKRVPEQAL

As for `CN1CCCC1c1ccc(C(O)(c2ccccc2)c2ccccc2)o1` (racemic), the inhibition constant (Ki) in [1] was 105 nM; in [2] it was 29.5 nM; in test [4], 95.5 nM; in test [7], 35.5 nM; in test [9], 97.7 nM. Also, the pKb is 6.65 in test [3], 6.91 in test [5], below 5 in test [6] and 6.92 in test [8].
`CN1CCCC1c1ccc(C(c2ccccc2)c2ccccc2)o1` (stereo not drawn): the Ki in test [1] is 158 nM; in test [2] it was 64.6 nM; in test [4] it was 85.1 nM; in test [7], 42.7 nM; in test [9] it was 105 nM. Also, the pKb in [3] turned out to be 6.81; in test [5], 6.64; in test [6], 5.19; in test [8], 6.52.
As for `C[N+]1(C)[C@@H]2C[C@@H](OC(=O)[C@H](CO)c3ccccc3)C[C@H]1[C@@H]1O[C@@H]12` [METHSCOPOLAMINE], the Kb is 6.46 nM at Muscarinic receptor 4 and 0.468 nM at Muscarinic receptor 2.
In the case of `C[N+]1(C)CCC[C@@H]1c1ccc([C@](O)(c2ccccc2)C2CCCCC2)o1.[I-]`, the Ki in [1] is 4.27 nM; in test [2], 2.34 nM; in test [4], 1.51 nM; in test [7], 0.692 nM; in test [9], 1.55 nM. Further, the pKb turned out to be 8.95 in test [3], 10.15 in test [5], 7.75 in test [6] and 8.49 in test [8].
`CN1CCC[C@@H]1c1ccc([C@](O)(c2ccccc2)C2CCCCC2)o1`: the Ki in [1] was 3.98 nM; in test [2] it was 4.57 nM; in test [4] it was 1.66 nM; in test [7], 1.23 nM; in [9], 3.31 nM. The pKb in test [3] came to 8.76; in test [5], 9.58; in test [6], 5.92; in [8] it was 7.91.

For the origin of these results see ChEMBL document CHEMBL1156772, “Synthesis, affinity profile and functional activity of potent chiral muscarinic antagonists with a pyrrolidinylfuran structure” (J Med Chem, 2010).
